ChEMBL document CHEMBL1139681, “Discovery of orally active butyrolactam 11beta-HSD1 inhibitors” (Bioorg Med Chem Lett, 2006)

Tests used:
[1] = biological target: 11-beta-hydroxysteroid dehydrogenase 1 (Mus musculus, UniProt P50172); experiment: Inhibition of mouse 11beta-HSD1
[2] = biological target: T1, 11-beta-hydroxysteroid dehydrogenase type 2 (Mus musculus, UniProt P51661); experiment: Inhibition of mouse 11beta-HSD2
T1 sequence (P51661 whole entry): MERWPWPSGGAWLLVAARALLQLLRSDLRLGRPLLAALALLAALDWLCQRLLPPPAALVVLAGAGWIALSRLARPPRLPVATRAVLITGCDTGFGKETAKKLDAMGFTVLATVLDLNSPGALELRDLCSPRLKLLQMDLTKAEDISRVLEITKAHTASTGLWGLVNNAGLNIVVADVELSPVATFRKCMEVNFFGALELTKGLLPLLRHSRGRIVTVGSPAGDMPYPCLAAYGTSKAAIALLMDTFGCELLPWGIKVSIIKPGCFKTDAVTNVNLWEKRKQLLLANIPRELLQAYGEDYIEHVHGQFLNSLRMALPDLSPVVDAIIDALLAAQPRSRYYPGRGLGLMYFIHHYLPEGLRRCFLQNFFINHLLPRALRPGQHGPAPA

[3] = Stability in mouse liver microsomes after 30 min; type: ADME, Microsome; conditions: for remaining at 0.5 h: liver microsomes, read-out: Stability
Summary of the method: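 Percent parent remaining after a 30-min incubation with mouse liver microsomes.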

[4] = biological target: T2, 11-beta-hydroxysteroid dehydrogenase 1 (Homo sapiens, UniProt P28845); experiment: Inhibition of human 11beta-HSD1 expressed in HEK293 cells; type: cell-based
T2 sequence (P28845 whole entry): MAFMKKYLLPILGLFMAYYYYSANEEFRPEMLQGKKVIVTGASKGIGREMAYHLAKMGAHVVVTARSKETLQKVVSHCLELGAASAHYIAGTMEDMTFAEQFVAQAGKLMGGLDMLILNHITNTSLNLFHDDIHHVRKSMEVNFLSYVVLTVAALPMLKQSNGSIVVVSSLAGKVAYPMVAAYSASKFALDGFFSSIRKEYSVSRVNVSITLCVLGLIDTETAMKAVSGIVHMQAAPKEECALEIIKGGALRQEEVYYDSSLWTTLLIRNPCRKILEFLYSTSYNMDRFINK

[5] = biological target: T3, 11-beta-hydroxysteroid dehydrogenase type 2 (Homo sapiens, UniProt P80365); experiment: Inhibition of human 11beta-HSD2
T3 sequence (P80365 whole entry): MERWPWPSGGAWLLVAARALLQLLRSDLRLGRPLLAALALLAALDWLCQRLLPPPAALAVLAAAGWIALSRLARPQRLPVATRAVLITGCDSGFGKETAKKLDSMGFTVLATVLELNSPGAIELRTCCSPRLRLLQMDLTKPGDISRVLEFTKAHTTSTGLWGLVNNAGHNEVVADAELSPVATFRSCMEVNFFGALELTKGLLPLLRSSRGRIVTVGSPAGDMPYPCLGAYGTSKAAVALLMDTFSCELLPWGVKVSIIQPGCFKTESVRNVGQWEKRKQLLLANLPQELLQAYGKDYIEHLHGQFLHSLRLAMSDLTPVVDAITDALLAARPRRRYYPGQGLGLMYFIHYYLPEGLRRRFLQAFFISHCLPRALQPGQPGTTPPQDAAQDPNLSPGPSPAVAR

[6] = biological target: T2, 11-beta-hydroxysteroid dehydrogenase 1; experiment: Inhibition of human 11beta-HSD1
[7] = Plasma clearance in mouse at 5 mg/kg, iv and 10 mg/kg, po; type: ADME, organism-based
Summary of the method: (§1)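 Mouse PK; parameters derived from iv dosing at 5 mg/kg and oral (po) dosing at 10 mg/kg.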

[8] = Half life in mouse at 5 mg/kg, iv and 10 mg/kg, po; type: ADME, organism-based; conditions: in vivo; summary of the method: as §1
[9] = Bioavailability in mouse at 5 mg/kg, iv and 10 mg/kg, po; type: ADME, organism-based; conditions: in vivo; summary of the method: as §1
Mus musculus [10] = experiment: Lowering of plasma insulin level in DIO C57BL/6J mouse at 30 mg/kg, po after 4hrs fasting; type: functional
Summary of the method: (§2)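 Male C57BL/6J mice (5–6 weeks at purchase) made obese on high-fat diet, group-housed, 12 h light/dark cycle. Conditioned to oral gavage beforehand; assigned to groups of equal mean body weight. Dosed po bid (08:00, 15:00) in 1% Tween 80 in water, 4 ml/kg, for 14 days; lean and high-fat vehicle controls. Plasma analytes measured after 4 h fast; Dunnett's test.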

Mus musculus [11] = experiment: Lowering of plasma glucose level in DIO C57BL/6J mouse at 30 mg/kg, po after 4 hr fasting; type: functional; summary of the method: as §2
Mus musculus [12] = experiment: Effect on plasma triglyceride level in DIO C57BL/6J mouse at 30 mg/kg, po after 4 hr fasting; type: functional; summary of the method: as §2
Mus musculus [13] = experiment: Effect on body weight in DIO C57BL/6J mouse at 30 mg/kg, po; type: functional; summary of the method: as §2
[14] = biological target: 11-beta-hydroxysteroid dehydrogenase 1 (Mus musculus) (UniProt P50172); experiment: Inhibition of DIO mouse liver 11beta-HSD1at 30 mg/kg, po after 7 hrs; type: organism-based; design: dose 30 mg/kg; conditions: at 30 mg/kg
Sequence of 11-beta-hydroxysteroid dehydrogenase 1 (Mus musculus) (P50172 whole entry, looked up): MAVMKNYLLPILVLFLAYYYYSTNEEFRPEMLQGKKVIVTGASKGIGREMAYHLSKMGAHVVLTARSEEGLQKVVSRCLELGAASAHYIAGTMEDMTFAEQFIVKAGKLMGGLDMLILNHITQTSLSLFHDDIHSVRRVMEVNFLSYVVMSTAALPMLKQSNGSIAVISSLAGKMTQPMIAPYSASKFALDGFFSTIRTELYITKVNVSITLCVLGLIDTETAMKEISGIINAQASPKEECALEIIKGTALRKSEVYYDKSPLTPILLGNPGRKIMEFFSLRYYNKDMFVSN
Summary of the method: (§3)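 DIO mice given a single 30 mpk dose; 11β-HSD1 inhibition in liver and fat measured ex vivo at 1, 7 and 16 h post-dose.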

[15] = biological target: 11-beta-hydroxysteroid dehydrogenase 1 (Mus musculus) (UniProt P50172); experiment: Inhibition of DIO mouse liver 11beta-HSD1at 30 mg/kg, po after 1 hr; type: organism-based; design: dose 30 mg/kg; conditions: at 30 mg/kg; summary of the method: as §3
[16] = biological target: 11-beta-hydroxysteroid dehydrogenase 1 (Mus musculus) (UniProt P50172); experiment: Inhibition of DIO mouse liver 11beta-HSD1at 30 mg/kg, po after 16 hrs; type: organism-based; design: dose 30 mg/kg; conditions: at 30 mg/kg; summary of the method: as §3
[17] = biological target: 11-beta-hydroxysteroid dehydrogenase 1 (Mus musculus) (UniProt P50172); experiment: Inhibition of DIO mouse epididymal fat pad 11beta-HSD1 at 30 mg/kg, po after 7 hrs; type: organism-based; design: dose 30 mg/kg; summary of the method: as §3
[18] = biological target: 11-beta-hydroxysteroid dehydrogenase 1 (Mus musculus) (UniProt P50172); experiment: Inhibition of DIO mouse epididymal fat pad 11beta-HSD1 at 30 mg/kg, po after 16 hrs; type: organism-based; design: dose 30 mg/kg; summary of the method: as §3
Mus musculus [19] = experiment: Effect on plasma triglyceride level in DIO C57BL/6J mouse at 5 mg/kg, po after 4hrs fasting; type: functional; summary of the method: as §2
Mus musculus [20] = experiment: Lowering of plasma insulin level in DIO C57BL/6J mouse at 5 mg/kg, po after 4 hr fasting; type: functional; summary of the method: as §2
Mus musculus [21] = experiment: Effect on body weight in DIO C57BL/6J mouse at 5 mg/kg, po; type: functional; summary of the method: as §2
Mus musculus [22] = experiment: Lowering of plasma glucose level in DIO C57BL/6J mouse at 5 mg/kg, po after 4 hr fasting; type: functional; summary of the method: as §2
[23] = biological target: 11-beta-hydroxysteroid dehydrogenase 1 (Mus musculus) (UniProt P50172); experiment: Inhibition of DIO mouse epididymal fat pad 11beta-HSD1 at 30 mg/kg, po after 1 hr; type: organism-based; design: dose 30 mg/kg; summary of the method: as §3

Sequence of 11-beta-hydroxysteroid dehydrogenase 1 (Mus musculus, UniProt P50172) (P50172 whole entry): as the sequence (P50172 whole entry, looked up) above

SMILES | IC50 [1] | IC50 [2] | remaining at 0.5 h [3] | IC50 [4] | IC50 [5] | IC50 [6] | further results
N#Cc1ccc(OCC2CC(=O)N(C3CCCCCC3)C2)nc1 (centres undefined) | 10000 nM |  |  |  |  |  | 
CC1(C)C(=O)N([C@H]2C3CC4CC2C[C@](C(=N)NO)(C4)C3)CC1COc1ccc(C(F)(F)F)cn1 (some centres undefined) | 14 nM | 60000 nM | 67% |  |  |  | 
CC#C[C@]1(O)CC[C@H]2[C@@H]3CCC4=CC(=O)CCC4=C3[C@@H](c3ccc(N(C)C)cc3)C[C@@]21C [MIFEPRISTONE] |  |  |  |  |  |  | Activity (Mus musculus [10]): 1.5 ng/mL; Activity (Mus musculus [11]): 147.5 mg/dL; Activity (Mus musculus [12]): 43.2 mg/dL; Activity (Mus musculus [13]): 39.5 g
CC1(C)C(=O)N(C2CCCN(C(N)=O)CC2)CC1COc1ccc(C#N)cn1 (centres undefined) |  |  |  |  |  |  | Ki [6]: 190 nM; Ki [1]: 250 nM
CCOC(=O)[C@H]1[C@@H]2CCC(N3CC(COc4ccc(C#N)cn4)C(C)(C)C3=O)CC[C@@H]21 (some centres undefined) |  | > 100000 nM |  | 518 nM | > 30000 nM |  | Ki [6]: 50 nM; Ki [1]: 260 nM
CC1(C)C(=O)N([C@H]2C3CC4CC2C[C@](C(N)=O)(C4)C3)CC1COc1ccc(-n2cncn2)cc1 (some centres undefined) | 32 nM | 8000 nM |  | 43 nM | 1600 nM | 41 nM | 
CN(CCOc1ccc(CC2SC(=O)NC2=O)cc1)c1ccccn1 (centres undefined) [ROSIGLITAZONE] |  |  |  |  |  |  | Activity (Mus musculus [19]): 50.8 mg/dL; Activity (Mus musculus [20]): 0.97 ng/mL; Activity (Mus musculus [21]): 41.6 g; Activity (Mus musculus [22]): 143.4 mg/dL
CC1(C)C(=O)N([C@H]2C3CCCC2C[C@@H](C(N)=O)C3)CC1COc1ccc(C#N)cn1 (stereo in doubt; 31) [listing 2 of 2 here] |  |  |  |  |  |  | inhibition [14]: 33%; inhibition [23]: 68%; inhibition [15]: 73%; inhibition [16]: 14%; inhibition [17]: 30%; inhibition [18]: 17%
CC1(C)C(=O)N(C23CCC(C(N)=O)(CC2)CC3)CC1COc1ccc(C#N)cn1 (centres undefined) | 10 nM | 100000 nM | 91% |  |  |  | 
C[C@H]1C(=O)N(C2CCCCCC2)C[C@@H]1COc1ccc(C#N)cn1 | 75 nM |  |  |  |  |  | 
CC1(C)C(=O)N(C2CCCCCC2)CC1COc1ccc(C#N)cn1 (centres undefined) | 62 nM | 100000 nM |  |  |  |  | 

More lines, main results first:

IC50 [1] | IC50 [2] | remaining at 0.5 h [3] | IC50 [4] | IC50 [5] | IC50 [6] | SMILES | further results
110 nM | > 100000 nM | 100% |  |  |  | CC1(C)C(=O)N([C@H]2C3CC4CC2C[C@](C(=N)N)(C4)C3)CC1COc1ccc(C(F)(F)F)cn1 (some centres undefined) | 
3 nM | > 50000 nM |  | 39 nM | 15000 nM | 7 nM | CC1(C)C(=O)N([C@H]2C3CCCC2C[C@@H](C(N)=O)C3)CC1COc1ccc(C#N)cn1 (stereo in doubt; 31) [listing 1 of 2 here] | Stability ([3]; microsomes, 0.5 h): 88%; clearance [7]: 23.3 mL/min/kg; half-life [8]: 1.3 h; bioavailability [9]: 63.9%
2 nM | 10000 nM | 97% |  |  |  | CC1(C)C(=O)N([C@H]2C3CC4CC2C[C@](C(N)=O)(C4)C3)CC1COc1ccc(C#N)cn1 (some centres undefined) | inhibition [14]: 94%; Activity (Mus musculus [10]): 1.31 ng/mL; inhibition [15]: 99%; inhibition [16]: 67%; Activity (Mus musculus [11]): 164.7 mg/dL; Activity (Mus musculus [12]): 33.3 mg/dL; inhibition [17]: 71%; Activity (Mus musculus [13]): 40.7 g; clearance [7]: 33.3 mL/min/kg; half-life [8]: 1.3 h; inhibition [18]: 46%; bioavailability [9]: 76.6%
 | > 100000 nM | 12% | 510 nM | > 100000 nM |  | CC1(C)C(=O)N([C@H]2C3CCCC2C[C@H](C(N)=O)C3)CC1COc1ccc(C#N)cn1 (some centres undefined) | Ki [6]: 29 nM; Ki [1]: 17 nM
 |  |  |  | > 10000 nM | 832 nM | O=C1C(Cc2ccccc2)CCN1[C@H]1C2CC3CC1C[C@](O)(C3)C2 (some centres undefined) | 
 |  |  |  | > 10000 nM | 64 nM | O=C1C(Cc2ccccc2)CCN1C1C2CC3CC(C2)CC1C3 (centres undefined) | 
41 nM | 14000 nM | 28% | 28 nM | 1800 nM | 76 nM | CC1(C)C(=O)N([C@H]2C3CC4CC2C[C@](C(N)=O)(C4)C3)CC1COc1ccc(-n2ccnc2)cc1 (some centres undefined) | 
 |  |  |  | > 10000 nM | 107 nM | O=C1C(Cc2ccccc2)CCN1C1CCCCC1 (centres undefined) | 
 |  |  |  | > 30000 nM | 35 nM | NC(=O)[C@]12CC3CC(C1)[C@@H](N1CCC(Cc4ccccc4)C1=O)C(C3)C2 (some centres undefined) | 
9 nM | 100000 nM | 92% | 46 nM | 22000 nM | 5 nM | CC1(C)C(=O)N([C@H]2C3CCCC2C[C@@H](C(N)=O)C3)CC1COc1ccc(C#N)cn1 (stereo in doubt; 32) | 
430 nM | 1600 nM |  | 230 nM | 630 nM | 310 nM | CC1(C)C(=O)N([C@H]2C3CC4CC2C[C@](c2nnn[nH]2)(C4)C3)CC1COc1ccc(C(F)(F)F)cn1 (some centres undefined) | 
